The values that follow come from ChEMBL document CHEMBL3414517, “Synthesis and structure-activity relationship study of a new series of selective σ(1) receptor ligands for the treatment of pain: 4-aminotriazoles” (J Med Chem, 2015).

By inhibition is commonly meant the percentage by which the read-out fell short of the control. Lower therefore signals a weak effect. As usually defined, the IC50 is the point on the concentration scale where inhibition reaches its midpoint. High values mean weaker potency, low ones greater potency. By Ki is commonly meant a dissociation constant, usually derived from enzyme kinetics or from competition with a known ligand. For orientation: inhibition in vivo means the drop in the measured response relative to a control, in per cent. Usually Papp stands for the rate of passage across a membrane or cell layer, normalised by area and donor concentration. The logP is the decadic logarithm of the partition coefficient of the neutral form, usually between octanol and water. The term pKa denotes the pH at which an ionisable group is half protonated. Low values mean a group that gives up its proton readily, high ones a group that holds its proton tightly.

The species named for one data set is Cavia porcellus. As to the kind of experiment: Displacement of [3H]-DTG from sigma 2 receptor in guinea pig brain membrane at 1 uM after 120 mins by liquid scintillation counting. Type of data set: cell membranes. An outline of the steps:
(§1)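 Guinea pig brain membranes (200 μg) with 10 nM [³H]-DTG in 50 mM Tris-HCl pH 8, σ1R masked by 400 nM (+)-SKF10047; 25 °C, 120 min; 10 μM haloperidol for non-specific binding. Filtered, washed 3× ice-cold 50 mM Tris-HCl pH 7.4, scintillation counted.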
(In general: In a radioligand displacement assay an active substance lowers the binding of a labelled ligand.)

In data set [1] the target is Voltage-gated inwardly rectifying potassium channel KCNH2 (Homo sapiens, UniProt Q12809).
In data set [2] the target is Sigma non-opioid intracellular receptor 1 (Homo sapiens, UniProt Q99720). As to the kind of experiment: Displacement of [3H](+)-pentazocine from human sigma 1 receptor transfected in HEK293 cells after 120 mins by liquid scintillation counting. The class given is cell-based.
The nature of data set [3]: Displacement of [3H]-DTG from sigma 2 receptor in guinea pig brain membrane after 120 mins by liquid scintillation counting. The class given is cell membranes, Cavia porcellus. The essentials: as §1
Data set [4] concerns Mus musculus. As to the kind of experiment: Antinociceptive activity against formalin-induced pain in CD1 mouse assessed as reduction in mean licking and biting time at 40 mg/kg, ip administered 30 mins before fomalin injection measured during second phase of 15 to 30 mins after formalin challenge. The class given is functional. The following applies: route intraperitoneal. An outline of the steps: (§2)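 Male CD1 mice, 6–8 weeks; 20 μL of 2.5% formalin (0.92% formaldehyde) injected i.pl. into right hind paw midplantar surface. Vehicle 0.5% HPMC or compound given i.p. or p.o. (10 mL/kg) 30 min before formalin; n = 7–8/group. Licking/biting time scored 15–30 min post-injection (phase II), blind; % antinociception derived relative to vehicle group.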

The test system of data set [5] is Mus musculus. As to the kind of experiment: Antinociceptive activity against formalin-induced pain in CD1 mouse assessed as reduction in mean licking and biting time at 80 mg/kg, po administered 30 mins before fomalin injection measured during second phase of 15 to 30 mins after formalin challenge. The class given is functional. The essentials:
as §2

In data set [6] the test system is Mus musculus. As to the kind of experiment: Antinociceptive activity in CD1 mouse assessed as reduction in capsaicin-induced mechanical hypersensitivity measured as latency time to paw withdrawal response to upward pressure at 80 mg/kg, po administered 30 mins prior to capsaicin-challenge measured after 45 mins of treatment by von Frey filament test. The class given is functional. The essentials: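 Female CD1 mice habituated 2 h on mesh platform; vehicle 0.5% HPMC or compound p.o. (10 mL/kg) 30 min before i.pl. capsaicin (1 μg in 20 μL 1% DMSO). 15 min after capsaicin, dynamic plantar aesthesiometer filament (0.5 g) applied ≥5 mm from site, 3 trials averaged, 50 s cut-off; n = 8–26. % reduction of hypersensitivity = (LTD−LTV)/(CT−LTV)×100.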

The subject of data set [7] is Mus musculus. As to the kind of experiment: Antinociceptive activity in CD1 mouse sciatic nerve injury-induced neuropathic pain model assessed as reduction in mechanical hypersensitivity measured as hind paw withdrawal response at 80 mg/kg, po treated 30 mins before test by von Frey filament test. The class given is functional. An outline of the steps: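 Male CD1 mice with partial sciatic nerve ligation; habituation 4 days, 2 baseline days, allodynia checked days 5 and 8 (vehicle on day 8). Compound given p.o. (10 mL/kg) on day 15, 30 min before von Frey testing; n = 7–8/group, two independent experiments. Effect referenced to day-8 vehicle threshold and pre-surgery baseline.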

The nature of data set [8]: Intrinsic clearance in human liver microsomes assessed as per mg of protein at 10 uM. The note with it: read-out: CLH. Type of data set: ADME. Background: Microsomes from liver hold many membrane-bound enzymes, among them those of drug oxidation.
The nature of data set [9]: Apparent permeability across human Caco2 cells at 10 uM after 2 hrs. Type of data set: ADME, cell-based. The note with it: Caco-2. In general terms: Caco-2 cells form a polarised layer with tight junctions and transporters.
Data set [10] is described as follows: Lipophilicity, log P of the compound. Type of data set: physicochemical. The note with it: octanol/water. An outline of the steps: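 clogP calculated with ChemDraw Ultra 10.0.3.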
Data set [11] in a line: Dissociation constant, pKa of the compound. Type of data set: physicochemical. An outline of the steps:
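pKa calculated in silico with ACDLABS 9.0.3.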

Data set [12] can be described thus: Thermodynamic solubility of the compound in phosphate buffer at pH 7.4. The class given is physicochemical. The note with it: read-out: Therm_solubility. An outline of the steps: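 Thermodynamic solubility measured from solid compound in phosphate buffer, pH 7.4, quantified by HPLC.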

Converted amounts (≈) assume the structure as drawn. Some results are limits rather than exact numbers.

Sequence of Sigma non-opioid intracellular receptor 1 (Q99720 whole entry): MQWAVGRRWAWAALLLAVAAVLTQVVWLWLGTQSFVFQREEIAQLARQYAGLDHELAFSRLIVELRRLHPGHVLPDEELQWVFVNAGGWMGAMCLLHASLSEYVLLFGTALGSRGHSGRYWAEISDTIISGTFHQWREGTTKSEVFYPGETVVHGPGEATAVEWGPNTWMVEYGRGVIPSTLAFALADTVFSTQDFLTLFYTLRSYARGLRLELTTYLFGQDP
Sequence of Voltage-gated inwardly rectifying potassium channel KCNH2 (Q12809 whole entry): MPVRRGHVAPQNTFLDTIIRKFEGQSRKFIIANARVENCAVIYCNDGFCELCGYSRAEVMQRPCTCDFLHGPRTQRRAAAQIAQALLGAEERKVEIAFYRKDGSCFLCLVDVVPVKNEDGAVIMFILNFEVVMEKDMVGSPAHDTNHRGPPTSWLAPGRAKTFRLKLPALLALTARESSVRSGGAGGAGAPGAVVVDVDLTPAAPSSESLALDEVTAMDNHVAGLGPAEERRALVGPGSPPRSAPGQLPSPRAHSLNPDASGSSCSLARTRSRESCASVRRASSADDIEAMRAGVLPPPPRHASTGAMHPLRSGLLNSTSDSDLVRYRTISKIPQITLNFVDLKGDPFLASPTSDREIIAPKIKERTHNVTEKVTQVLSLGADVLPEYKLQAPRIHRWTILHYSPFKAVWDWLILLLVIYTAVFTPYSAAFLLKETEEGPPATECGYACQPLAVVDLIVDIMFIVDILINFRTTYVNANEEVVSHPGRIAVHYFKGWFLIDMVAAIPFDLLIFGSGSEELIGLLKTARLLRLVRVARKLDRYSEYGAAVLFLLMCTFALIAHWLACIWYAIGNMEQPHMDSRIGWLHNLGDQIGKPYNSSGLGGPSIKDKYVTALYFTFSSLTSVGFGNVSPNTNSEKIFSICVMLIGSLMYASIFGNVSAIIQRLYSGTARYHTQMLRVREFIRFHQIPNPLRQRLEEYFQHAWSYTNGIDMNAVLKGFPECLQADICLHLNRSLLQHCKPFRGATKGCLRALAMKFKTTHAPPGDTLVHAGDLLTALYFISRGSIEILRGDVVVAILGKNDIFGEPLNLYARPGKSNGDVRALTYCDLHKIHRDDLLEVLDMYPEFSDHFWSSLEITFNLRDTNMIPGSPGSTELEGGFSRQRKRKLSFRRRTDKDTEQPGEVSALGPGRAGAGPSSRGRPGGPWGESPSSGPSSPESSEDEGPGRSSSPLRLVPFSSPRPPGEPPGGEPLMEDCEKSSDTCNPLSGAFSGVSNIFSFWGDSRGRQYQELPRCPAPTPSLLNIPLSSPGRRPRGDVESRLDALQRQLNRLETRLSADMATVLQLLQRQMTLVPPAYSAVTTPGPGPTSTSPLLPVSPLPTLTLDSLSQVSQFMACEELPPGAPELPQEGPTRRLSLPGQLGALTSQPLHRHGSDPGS

Consider `c1ccc(Cn2cc(NCCN3CCCCCC3)nn2)cc1`, for which the inhibition in the data set listed under Cavia porcellus worked out at 75%.
Still for that read-out and setting: under `Clc1ccc(Cn2cc(NCCN3CCCOCC3)nn2)cc1Cl` stands 66%; under `C[C@@H]1CCC[C@H](C)N1CCNc1cn(Cc2ccc(F)cc2)nn1`, 72%.
On the same count and under the same terms, then `Clc1ccc(Cn2cc(NCCN3CCCCCC3)nn2)cc1Cl`, with 87%.
`Fc1ccc(-n2cc(NCCN3CCC(F)(F)CC3)nn2)cc1F` displayed an inhibition in the data set filed under Cavia porcellus of 29%. Besides, the concentration for half-maximal inhibition (IC50) in [1] is > 10000 nM.
Take `Clc1ccc(-n2ccc(NCCN3CCCCC3)n2)cc1Cl`: the Ki in data set [2] came to 10 nM; in data set [3], 91 nM.
On to `Fc1ccc(-n2cc(NCCN3CCCCC3)nn2)cc1`, for which the inhibition in the data set listed under Cavia porcellus amounted to 54%.
In [3], `Clc1ccc(-n2cc(NCCN3CCCCC3)nn2)cc1Cl` displayed a Ki of 323 nM. Also, the IC50 in data set [1] stood at 1700 nM.
The molecule `CC(=O)N(CCN1CCOCC1)c1cn(-c2ccc(Cl)c(Cl)c2)nn1` registered a Ki in data set [2] of 388 nM.
In the data set listed under Cavia porcellus, `Fc1cccc(-n2cc(NCCN3CCN(C4CCCCC4)CC3)nn2)c1` came in with an inhibition of 74%.
For `Fc1ccc(Cn2cc(NCCN3CCOCC3)nn2)cc1`, in data set [2], affinity was put at a Ki of 662 nM.
Regarding `Clc1ccc(-n2cc(NCCN3CCCCC3)nn2)c(Cl)c1`, the inhibition in the data set filed under Cavia porcellus came to 62%.
Regarding `Fc1ccc(Cn2cc(NCCN3CCC(F)(F)CC3)nn2)cc1`, the Ki in data set [3] is > 10000 nM.
`Fc1cccc(-n2cc(NCCN3CCCOCC3)nn2)c1` gave an inhibition in the data set listed under Cavia porcellus of 47%.
In the case of `c1c(NCCN2CCOCC2)nnn1C12CC3CC(CC(C3)C1)C2`, in data set [1], the IC50 was > 10000 nM.
With `Clc1ccc(-n2ccc(NCCN3CCOCC3)n2)cc1Cl`, affinity in data set [3] was put at a Ki of 562 nM.
As for `Cc1cc(OCCN2CCOCC2)nn1-c1ccc2ccccc2c1`, the Ki in [3] was > 1000 nM. In addition, in the data set on Mus musculus [4], the inhibition in vivo at 40 mg/kg was determined as 50%. For the same molecule, the inhibition in vivo at 80 mg/kg came out at 66% in the data set on Mus musculus [5], 48% with Mus musculus [6] and 62% in the data set with Mus musculus [7]. Besides, in data set [8], the microsomal CLint at 10 µM is 3 µL/min/mg.
In turn, `Fc1ccc(Cn2cc(NCCN3CCCCC3)nn2)cc1F` had a Ki in data set [3] of 946 nM. That is a sub-micromolar value.
On the same count and under the same terms, then `c1ccc(Cn2cc(NCCN3CCCCC3)nn2)cc1`, with 624 nM.
With `CN1CCN(CCNc2cn(Cc3ccccc3)nn2)CC1`, the Ki in data set [2] came to 9620 nM.
As for `Clc1ccc(-n2cc(NCCN3CCOCC3)nn2)cc1Cl`, the Ki in [3] was > 10000 nM. Moreover, the inhibition in vivo at 40 mg/kg in the data set on Mus musculus [4] worked out at 95%. For the same molecule, the inhibition in vivo at 80 mg/kg in the data set on Mus musculus [5] came out at 62%; in the data set on Mus musculus [6], 68%; in the data set on Mus musculus [7] it was 56%. Besides, the microsomal CLint at 10 µM in data set [8] stood at 0.8 µL/min/mg. Moreover, the Papp at 2 h, 10 µM in [9] is 51 ×10⁻⁶ cm/s. Moreover, the logP in data set [10] was determined as 2.9. This molecule also registered a pKa in [11] of 6.6. The solubility thermodynamic in [12] was found to be 170 µg/mL (≈ 497 µM). For the same molecule, the IC50 in [1] was > 10000 nM.
Take `Clc1ccc(-n2cc(NCCN3CCCCC3)nn2)cc1`: the inhibition in the data set listed under Cavia porcellus amounted to 65%. Also, the half-inhibitory concentration (IC50) in [1] turned out to be 3100 nM.
`CCN(CCN1CCOCC1)c1cn(C23CC4CC(CC(C4)C2)C3)nn1` had a Ki in data set [3] of 72 nM.
Turning to `Fc1cccc(-n2cc(NCCN3CCCCCC3)nn2)c1`, in the data set filed under Cavia porcellus, the inhibition was 86%.
In turn, `Clc1ccc(Cn2cc(NCCN3CCCCC3)nn2)cc1Cl` registered a Ki in data set [3] of 69 nM.
For the molecule `Fc1ccc(Cn2cc(NCCN3CCC(F)(F)CC3)nn2)cc1F`, in data set [3], the Ki is > 10000 nM. Also, in data set [1], the IC50 is > 10000 nM.
Regarding `c1c(NCCN2CCOCC2)nnn1C1CCCCC1`, the Ki in [2] is > 1000 nM.
In the data set filed under Cavia porcellus, `Fc1ccc(Cn2cc(NCCN3CCCCC3)nn2)cc1` had an inhibition of 66%.
`CS(=O)(=O)N(CCN1CCOCC1)c1cn(-c2ccc(Cl)c(Cl)c2)nn1`: the Ki in data set [2] is > 1000 nM.
Regarding `CCN(CC)CCNc1cn(Cc2ccccc2)nn1`, the Ki in data set [2] worked out at 701 nM.
Regarding `c1ccc(Cn2cc(NCCN3CCOCC3)nn2)cc1`, the Ki in [2] is > 1000 nM.
In turn, `Fc1cccc(-n2cc(NCCN3CCCCC3)nn2)c1` had an inhibition in the data set listed under Cavia porcellus of 59%. This molecule yielded an IC50 in data set [1] of 5200 nM.
Consider `Clc1ccc(Cn2cc(NCCCN3CCOCC3)nn2)cc1Cl`, for which, in data set [2], affinity was put at a Ki of 508 nM. This counts as sub-micromolar.
As to `Fc1cccc(Cn2cc(NCCN3CCCCC3)nn2)c1`, the inhibition in the data set listed under Cavia porcellus is 43%. Moreover, in data set [1], the IC50 is > 10000 nM.
In the data set filed under Cavia porcellus, `Fc1ccc(-n2cc(NCCN3CCCCC3)nn2)c(F)c1` displayed an inhibition of 53%.
For the molecule `CCCN(CCN1CCOCC1)c1cn(-c2ccc(Cl)c(Cl)c2)nn1`, the Ki in data set [2] came out at 451 nM.
`Fc1ccc(Cn2cc(NCCN3CCOCC3)nn2)cc1F` had a Ki in data set [2] of 878 nM. This Ki lies about 1.9-fold higher than the previous one.
As to `Clc1ccc(Cn2cc(NCCN3CCOCC3)nn2)cc1Cl`, the Ki in [3] is > 10000 nM. Besides, in the data set with Mus musculus [4], the inhibition in vivo at 40 mg/kg is 94%. The inhibition in vivo at 80 mg/kg stood at 67% in the data set with Mus musculus [5], 94% with Mus musculus [6] and 140% in the data set on Mus musculus [7]. Also, the microsomal CLint at 10 µM in data set [8] stood at 2.9 µL/min/mg. Besides, the Papp at 2 h, 10 µM in [9] was determined as 46.2 ×10⁻⁶ cm/s. In addition, in data set [10], the logP came out at 2.4. In addition, the pKa in [11] turned out to be 6.7. In [12], the solubility thermodynamic was > 4000 µg/mL.
In the case of `Fc1ccc(-n2cc(NCCN3CCOCC3)nn2)cc1F`, in [2], the Ki is > 1000 nM.
As to `Fc1ccc(-n2cc(NCCN3CCCCC3)nn2)cc1F`, the inhibition in the data set listed under Cavia porcellus was 65%. In addition, the IC50 in [1] was found to be 2200 nM.
Turning to `CC(=O)N(CCN1CCOCC1)c1cn(Cc2ccc(Cl)c(Cl)c2)nn1`, the Ki in [2] stood at 459 nM.
The same measure, in the same setting: then `Fc1cccc(-n2cc(NCCN3CCOCC3)nn2)c1`, with 781 nM.
In data set [2], `CC(=O)N1CCN(CCNc2cn(Cc3ccc(Cl)c(Cl)c3)nn2)CC1` showed a Ki of 818 nM.
In [3], `CCN(CCN1CCOCC1)c1cn(-c2ccc(Cl)c(Cl)c2)nn1` displayed a Ki of 55 nM.
